According to PubChem BioAssay:
The source made the active and inactive calls.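 The calls were made as follows, unless noted: active = a full or partial loss of lipid-probe fluorescence in the fish gall bladder, intestine or both, judged by eye; inactive = no fluorescence loss, or compound toxic to the fish.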

What was measured:
[1] = inhibitors of TNFa-induced NFkB p65 translocation, primary screen, imaging, HUVEC, MLSMR starter and 10KST1 sets (AID 438;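 active = inhibition above 20% together with a positive visual image hit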;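 also: compound added about 3h40 before a 20 min TNFalpha stimulation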;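 as to inhibition: signal is the nuclear over cytoplasmic p65 intensity ratio per well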); settings: HUVEC TNFa-induced p65 nuclear translocation; cell count: measured here: nuclei count (cytotoxicity indicator), at 2.08 µM; inhibition: at 2 µM, stronger effect = higher value, 0% TNFa-plus-vehicle, 100% no-TNFa wells
[2] = inhibitors of E-selectin induction by TNFa, primary screen, imaging, HUVEC, immunofluorescence, MLSMR starter and 10KST1 sets (AID 487;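 active = visually confirmed hit in the image check and inhibition above 20%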;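 as to inhibition: signal is fraction of cell area covered by stained E-selectin grains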;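 as to nuclei count: 100% = median nuclei count of all wells on the same plate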); settings: HUVEC TNFalpha-induced E-selectin immunofluorescence imaging, at 2 µM; inhibition: stronger effect = higher value; nuclei count: measured here: cell number, toxicity
[3] = DUSP6 inhibitors restoring Erk phosphorylation by chemical complementation, primary imaging in DUSP6-transfected HeLa (AID 609;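 active = compounds giving at least 50% inhibition in the cell-based MKP-3 phosphatase rescue imaging test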;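 as to inhibition: phospho-Erk level distribution per well compared with pooled transfected vehicle control wells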); settings: HeLa MKP-3 transfected, phospho-Erk imaging KS statistic, at 10 µM, cells stimulated with TPA for 15 min
[4] = biological target: Dual specificity protein phosphatase 6 (Homo sapiens) (UniProt Q16828); assay: as above; settings: HeLa MKP-3 transfected, phospho-Erk imaging KS statistic; at 10 µM; stronger effect = higher value; cells stimulated with TPA for 15 min
[5] = biological target: Voltage-gated potassium channel subunit beta-2 (Rattus norvegicus) (UniProt P62483); assay: KvBeta enzyme negative modulators, primary screen, biochemical, NADPH fluorescence (AID 622;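 active = fluorescence slope higher than the sample average by over 3 SD, cut at about -0.22 in these data, passing the limit was not always enough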;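 also: slope of raw intensity against log time taken from 70 to 1610 s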); settings: recombinant KvBeta, 4-cyanobenzaldehyde reduction, at 10 µM, stronger effect = higher value
[6] = biological target: Voltage-gated potassium channel subunit beta-2 (Rattus norvegicus) (UniProt P62483); assay: KvBeta positive modulators, primary screen, biochemical, NADPH fluorescence (AID 623;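 active = NADPH fluorescence slope more negative than the mean of all samples by about 3 SD, 99.7% confidence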;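 also: fluorescence intensity change per second fitted from 20 to 320 s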); settings: Recombinant KvBeta, NADPH fluorescence decrease slope, 10 min; at 10 µM; stronger effect = lower value
[7] = biological target: Muscarinic acetylcholine receptor M4 (Homo sapiens) (UniProt P08173); assay: compounds altering M4/GIRK thallium flux, either direction, primary screen, M4 allosteric agonist project, cell-based, HEK293 M4/GIRK, BTC-AM (AID 625;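 active = fluorescence slope after compound addition differing from the mean of all tested samples at 99.7% confidence, mostly higher but some lower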;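 also: thallium influx through GIRK channels coupled to M4 in HEK293 cells with BTC-AM dye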); settings: at 10 µM, actives lie on both sides
Procedure, shortened: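 Material – HEK293 cells with M4 receptor and GIRK channels · Buffer or medium – pH 7.3 thallium assay buffer · Doses – one dose, 10 µM final · Timing – cells overnight at 37 °C, BTC-AM loading 1 h, reads 2 min total · Measured by – kinetic fluorescence with BTC-AM dye · Controls – carbachol and DMSO controls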

[8] = inhibitors of larval lipid processing in zebrafish, primary screen, whole organism, PED6 fluorescence, gall bladder and intestine (AID 686); settings: Zebrafish larvae PED6 lipid processing, fluorescence scoring; screened at 20 µM (by protocol);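 also: larvae 5 to 7 days old with five fish per well; signal comes from phospholipase A2 cleavage of quenched PED6 carried via bile; overnight exposure to compound and PED6 before scoring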
Procedure, shortened: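 system = live zebrafish larvae aged 5-7 days, whole organism | probe or stimulus = ingested quenched lipid PED6 at 100 nM | doses = 20 µM single dose | timing = overnight exposure | detection = fluorescence microscopy with visual scoring of gall bladder and intestine | read-out = visual per-well fluorescence inhibition score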

[9] = inhibitors of Chlamydomonas gravitaxis, primary screen, whole organism, Chlamydomonas reinhardtii, WT vs cilia-less mutant, absorbance, 96-well (AID 463189;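 active = inhibition at or above 50% relative to wild type and mutant plate controls; inactive = inhibition below 50%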;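 also: 0% = wild type cc124 cells in DMSO and 100% = ciliumless bld1 mutant cells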); settings: OD600 absorbance, 2 days, at 10 µM, stronger effect = higher value
[10] = measured here: cell density z-score
[11] = measured here: nuclear c-Myc green intensity z-score
[12] = measured here: nuclear pErk red intensity z-score, stronger effect = higher value

Sequence of Dual specificity protein phosphatase 6 (Homo sapiens) (Q16828 whole entry, looked up): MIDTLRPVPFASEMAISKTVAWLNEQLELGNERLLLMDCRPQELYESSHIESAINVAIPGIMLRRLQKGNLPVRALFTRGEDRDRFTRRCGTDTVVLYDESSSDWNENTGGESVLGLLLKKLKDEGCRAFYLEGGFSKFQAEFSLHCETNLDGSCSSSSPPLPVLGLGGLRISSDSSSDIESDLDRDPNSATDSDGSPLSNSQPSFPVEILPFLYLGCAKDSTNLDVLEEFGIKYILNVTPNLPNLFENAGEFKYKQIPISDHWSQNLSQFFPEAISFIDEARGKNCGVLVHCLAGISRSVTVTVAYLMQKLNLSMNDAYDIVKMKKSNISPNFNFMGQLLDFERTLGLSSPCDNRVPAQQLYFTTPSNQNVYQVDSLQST
Sequence of Muscarinic acetylcholine receptor M4 (Homo sapiens) (P08173 whole entry, looked up): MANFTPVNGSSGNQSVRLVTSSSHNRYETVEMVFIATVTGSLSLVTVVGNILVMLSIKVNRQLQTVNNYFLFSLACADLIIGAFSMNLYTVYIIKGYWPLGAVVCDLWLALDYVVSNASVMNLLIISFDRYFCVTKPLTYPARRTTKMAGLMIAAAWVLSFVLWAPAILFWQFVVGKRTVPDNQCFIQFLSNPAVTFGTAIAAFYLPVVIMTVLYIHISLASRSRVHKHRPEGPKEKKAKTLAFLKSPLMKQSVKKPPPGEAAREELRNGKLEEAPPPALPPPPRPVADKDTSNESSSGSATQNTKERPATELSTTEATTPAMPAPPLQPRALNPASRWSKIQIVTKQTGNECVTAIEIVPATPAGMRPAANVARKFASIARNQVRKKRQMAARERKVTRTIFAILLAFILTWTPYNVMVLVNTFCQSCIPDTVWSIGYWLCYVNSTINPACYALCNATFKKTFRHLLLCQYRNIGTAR
Sequence of Voltage-gated potassium channel subunit beta-2 (Rattus norvegicus) (P62483 whole entry, looked up): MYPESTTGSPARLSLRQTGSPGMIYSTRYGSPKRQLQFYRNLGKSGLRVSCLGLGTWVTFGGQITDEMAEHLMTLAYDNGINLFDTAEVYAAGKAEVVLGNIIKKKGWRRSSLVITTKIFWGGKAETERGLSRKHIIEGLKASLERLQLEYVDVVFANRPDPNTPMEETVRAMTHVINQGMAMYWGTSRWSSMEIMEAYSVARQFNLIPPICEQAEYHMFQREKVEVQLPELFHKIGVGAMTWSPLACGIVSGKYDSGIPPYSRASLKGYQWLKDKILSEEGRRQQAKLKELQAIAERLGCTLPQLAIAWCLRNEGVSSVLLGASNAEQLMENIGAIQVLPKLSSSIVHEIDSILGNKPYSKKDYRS

Compound	cell count [1]	inhibition [1]	inhibition [2]	nuclei count [2] [%]	z-score [3, 10]	z-score [3, 11]	z-score [3, 12]	inhibition [4]	fluorescence slope [5]	NADPH fluorescence slope [6]	fluorescence slope [7]	outcome [8]	inhibition [9]
COC(=O)CSc1nnc(C)c(=O)[nH]1	609	-15.3% (inactive)	-317% (inactive)	138	0.155	1.52	-3.1	-7.86% (inactive)	-0.484 (inactive)	-7.4e-05 (inactive)	0.00545 (inactive)	inactive	-3.96% (inactive)
CC(=O)/C(C#N)=C1\NC(=O)C(Cc2ccccc2)S1 (centres undefined)	574	-16.2% (inactive)	5.4% (inactive)	183	0.151	0.495	0.071	-8.59% (inactive)	-0.425 (inactive)	-6.1e-05 (inactive)	0.00604 (inactive)	inactive	3.86% (inactive)
CN1Cc2c(N3CCOCC3)nc(SCc3ccccc3)c(C#N)c2CC1(C)C	524	-3.1% (inactive)	-101% (inactive)	134	-1.78	-0.223	-1.03	-0.584% (inactive)	-0.496 (inactive)	-7.5e-06 (inactive)	0.00495 (inactive)	inactive	17.9% (inactive)
CCOc1ccc(C2C(C#N)=C(N)Oc3cc(C)n(CCN4CCOCC4)c(=O)c32)cc1OCC (centres undefined)	556	-10.8% (inactive)	-15.2% (inactive)	167	-0.219	1.25	-0.841	-10.1% (inactive)	-0.458 (inactive)	-4.1e-05 (inactive)	0.0054 (inactive)	inactive	7.88% (inactive)
N#CCSc1nc2c(c(=O)n1Cc1ccco1)C1(CCCC1)Cc1ccccc1-2	500	-2.6% (inactive)	-97.3% (inactive)	150	0.3	0.666	-0.907	13.9% (inactive)	-0.397 (inactive)	-2.2e-05 (inactive)	0.00897 (inactive)	active; weak signal in gallbladder and intestine	-7.4% (inactive)
COc1ccc(/C(O)=C2/C(=O)C(=O)N(CCN3CCOCC3)C2c2cccnc2)cc1OC (centres undefined)	364	-4.2% (inactive)	-126% (inactive)	151	-0.575	1.61	-0.594	11.9% (inactive)	-0.486 (inactive)	-4.1e-05 (inactive)	0.00405 (inactive)	inactive	-1.91% (inactive)
Cc1nc(NCCO)c(C#N)c2c1COC(C)(C)C2	538	-2.6% (inactive)	-147% (inactive)	132	-0.0329	1.94	-1.24	15.4% (inactive)	-0.464 (inactive)	-3.6e-05 (inactive)	0.0044 (inactive)	inactive	5.51% (inactive)
CN(C)C(=O)COn1c(SCC(=O)N(C)C)nc2ccccc2c1=O	739	2% (inactive)	-47.5% (inactive)	191	-0.833	-0.176	1.1	0.671% (inactive)	-0.428 (inactive)	-3.4e-05 (inactive)	0.00719 (inactive)	inactive	0.936% (inactive)
CCCc1cc(Nc2c(C)n(C)n(-c3ccccc3)c2=O)n2c(nc3ccccc32)c1C#N	336	-3.4% (inactive)	-170% (inactive)	134	-1.08	0.689	-0.99	-6.59% (inactive)	-0.48 (inactive)	-2.2e-05 (inactive)	0.00467 (inactive)	inactive	0.457% (inactive)
CCCC(C)n1[nH]c(=O)cc1N (centres undefined)	395	-2.2% (inactive)	-101% (inactive)	137	1.2	-1.78	-0.211	30.7% (inactive)	-0.46 (inactive)	-0.000101 (inactive)	0.00418 (inactive)	inactive	27.7% (inactive)
Cn1c(N)c(C#N)c(C#N)c1-c1ccccc1	625	-10.7% (inactive)	-93.2% (inactive)	183	-0.336	-0.891	0.762	-2.59% (inactive)	-0.339 (inactive)	-1.8e-05 (inactive)	0.00399 (inactive)	inactive	31.5% (inactive)
CCCC1C(c2ccc(OC)cc2)C(C#N)(C#N)C2(C#N)CC1(N)NC2=O (centres undefined)	369	-0.7% (inactive)	-28.9% (inactive)	84.9	-2.59	2.42	-0.136	-2.69% (inactive)	-0.495 (inactive)	3.3e-05 (inactive)	0.00515 (inactive)	inactive	-15.7% (inactive)
CCCc1cc(NCCCCO)n2c(nc3ccccc32)c1C#N	484	-2.4% (inactive)	-67.8% (inactive)	112	-0.769	-0.182	0.272	21.8% (inactive)	-0.238 (inactive)	-2.1e-05 (inactive)	0.00464 (inactive)	inactive	26.9% (inactive)
